In brackets after ≈: the same amount, converted by molar mass.
What was measured:
[1] = tested on: HepG2; assay: Cytotoxicity against human HepG2 cells assessed as intracellular ATP level after 72 hrs by Celltiter-Glo luminescent assay; format: cell-based; conditions: HepG2, 72 h
[2] = Solubility of the compound at pH 7.4 after 18 hrs by UV spectroscopic analysis; format: physicochemical; conditions: buffer
Outline: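 Kinetic solubility. A 10 mM stock is diluted 1:100 into PBS pH 7.4 and incubated 18 h at room temperature, then filtered; the filtrate is mixed 1:1 with 1-propanol. UV spectrum (250–500 nm) compared by AUC with a 1-propanol/PBS reference. Single experiment in triplicate.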

[3] = tested on: Plasmodium falciparum; assay: Antimalarial activity against chloroquine-sensitive Plasmodium falciparum 3D7 infected in human erythrocytes assessed as reduction in parasitemia after 72 hrs by spectrophotometry; format: functional, organism-based; conditions: 3D7, 72 h
[4] = Ratio of EC50 for human HepG2 cells to EC50 for Plasmodium falciparum 3D7 infected in human erythrocytes
[5] = Dissociation constant, pKa of the compound; format: physicochemical
[6] = tested on: Plasmodium falciparum; assay: Antimalarial activity against chloroquine-resistant Plasmodium falciparum K1 infected in human erythrocytes assessed as reduction in parasitemia after 72 hrs by spectrophotometry; format: functional, organism-based; conditions: K1, 72 h
[7] = tested on: Plasmodium falciparum; assay: Ratio of EC50 for chloroquine-resistant Plasmodium falciparum K1 infected in human erythrocytes to EC50 for chloroquine-sensitive Plasmodium falciparum 3D7 infected in human erythrocytes; format: functional
[8] = Permeability of the compound at pH 7.4 after 30 mins by PAMPA; format: ADME; conditions: read-out: permeability
Outline: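 PAMPA at pH 7.4. A 10 mM DMSO stock is diluted into system solution buffer; its UV spectrum serves as reference. Membrane painted with GIT lipid, acceptor chamber holds acceptor solution buffer. Sandwich stirred for 30 min, aqueous boundary layer set to 40. Donor and acceptor UV spectra read at 250–500 nm. Permeability coefficient from the AUCs of reference, donor and acceptor. Single experiment in triplicate.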

[9] = Ratio of EC50 for human HepG2 cells to EC50 for Plasmodium falciparum K1 infected in human erythrocytes

| SMILES | EC50 [1] | solubility at 18 h [2] | EC50 [3] | Ratio EC50 [4] | pKa [5] | EC50 [6] | Ratio EC50 [7] | Papp at 0.5 h [8] | Ratio EC50 [9] |
| --- | --- | --- | --- | --- | --- | --- | --- | --- | --- |
| FC(F)(F)c1cccc(Cc2ccc3c(NCCCNCc4ccco4)ccnc3c2)c1 | 3190 nM | 4.2 µM (≈ 1.85 µg/mL) | 56 nM | 56.7 | 9.47 | 743 nM | 13.2 | 23 ×10⁻⁶ cm/s | 4.3 |
| CN(C)c1cccc(Oc2ccc3c(NCCCNCc4ccco4)ccnc3c2)c1 | 16000 nM | 14.5 µM (≈ 6.04 µg/mL) | 27 nM | 588 | 9.28 | 155 nM | 5.7 | 317 ×10⁻⁶ cm/s | 103 |
| COc1cccc(CNCCCNc2ccnc3cc(CCC(C)C)ccc23)c1O | 5390 nM | 4.2 µM (≈ 1.71 µg/mL) | 22 nM | 245.9 | 9.47 | 8000 nM | 365.3 | 23 ×10⁻⁶ cm/s | 0.7 |
| COc1cccc(Oc2ccc3c(NCCCNCc4ccc5c(c4)OCO5)ccnc3c2)c1 | 14100 nM | 14.5 µM (≈ 6.63 µg/mL) | 12 nM | 1178 | 9.28 | 600 nM | 50 | 317 ×10⁻⁶ cm/s | 24 |
| COc1cccc(CNCCCNc2ccnc3cc(Cc4ccc(F)cc4Cl)ccc23)c1O | 2350 nM | 4.2 µM (≈ 2.02 µg/mL) | 13 nM | 185.4 | 9.47 | 5140 nM | 404.4 | 23 ×10⁻⁶ cm/s | 0.5 |
| CCC(CC)c1ccc2c(NCCCNCc3cc(F)ccc3OC)ccnc2c1 | 7860 nM | 4.2 µM (≈ 1.72 µg/mL) | 40 nM | 194.9 | 9.47 | 1930 nM | 48 | 23 ×10⁻⁶ cm/s | 4.1 |
| COc1cccc(CNCCCNc2ccnc3cc(Cc4ccc(F)cc4)ccc23)c1O | 4780 nM | 4.2 µM (≈ 1.87 µg/mL) | 15 nM | 316.6 | 9.47 | 7150 nM | 473.5 | 23 ×10⁻⁶ cm/s | 0.7 |
| COc1ccc(F)cc1CNCCCNc1ccnc2cc(-c3ccccc3)ccc12 | 2960 nM | 32 µM (≈ 13.3 µg/mL) | 11 nM | 276.4 | 9.47 | 45 nM | 4.2 | 237 ×10⁻⁶ cm/s | 66.3 |
| COc1ccc(Oc2ccc3c(NCCCNCc4cc(F)ccc4OC)ccnc3c2)cc1 | 7000 nM | 14.5 µM (≈ 6.69 µg/mL) | 54 nM | 129 | 9.28 | 660 nM | 12.2 | 317 ×10⁻⁶ cm/s | 11 |
| COc1cccc(CNCCCNc2ccnc3cc(-c4cccc5ccccc45)ccc23)c1O | 2520 nM | 32 µM (≈ 14.8 µg/mL) | 33 nM | 76.3 | 9.47 | 1120 nM | 33.9 | 237 ×10⁻⁶ cm/s | 2.3 |
| COc1ccc(F)cc1CNCCCNc1ccnc2cc(CC(C)C)ccc12 | 2900 nM | 4.2 µM (≈ 1.66 µg/mL) | 89 nM | 32.7 | 9.47 | 2120 nM | 23.9 | 23 ×10⁻⁶ cm/s | 1.4 |
| FC(F)(F)c1cc(-c2ccc3c(NCCCNCc4ccco4)ccnc3c2)cc(C(F)(F)F)c1 | 2410 nM | 32 µM (≈ 15.8 µg/mL) | 285 nM | 8.5 | 9.47 | 972 nM | 3.4 | 237 ×10⁻⁶ cm/s | 2.5 |
| COc1ccc(F)cc1CNCCCNc1ccnc2cc(Cc3ccc(F)cc3Cl)ccc12 | 2460 nM | 4.2 µM (≈ 2.02 µg/mL) | 208 nM | 11.8 | 9.47 | 1110 nM | 5.4 | 23 ×10⁻⁶ cm/s | 2.2 |
| COc1ccc(F)cc1CNCCCNc1ccnc2cc(Cc3cccc(C(F)(F)F)c3)ccc12 | 440 nM | 4.2 µM (≈ 2.09 µg/mL) | 40 nM | 11 | 9.47 | 323 nM | 8.1 | 23 ×10⁻⁶ cm/s | 1.3 |
| COc1ccc(Oc2ccc3c(NCCCNCc4ccco4)ccnc3c2)cc1 | 5300 nM | 14.5 µM (≈ 5.85 µg/mL) | 4 nM | 1479 | 9.28 | 20 nM | 5.6 | 317 ×10⁻⁶ cm/s | 265 |
| c1ccc(Oc2ccc3c(NCCCNCc4ccc5c(c4)OCO5)ccnc3c2)cc1 | 2700 nM | 14.5 µM (≈ 6.2 µg/mL) | 18 nM | 149 | 9.28 | 78 nM | 4.3 | 317 ×10⁻⁶ cm/s | 34 |
| c1coc(CNCCCNc2ccnc3cc(-c4cccc5ccccc45)ccc23)c1 | 5600 nM | 32 µM (≈ 13 µg/mL) | 31 nM | 178.2 | 9.47 | 1300 nM | 41.2 | 237 ×10⁻⁶ cm/s | 4.3 |
| COc1ccc(Oc2ccc3c(NCCCNCc4ccc5c(c4)OCO5)ccnc3c2)cc1 | 7900 nM | 14.5 µM (≈ 6.63 µg/mL) | 46 nM | 172 | 9.28 | 1420 nM | 30.9 | 317 ×10⁻⁶ cm/s | 6 |
| FC(F)(F)c1cccc(Cc2ccc3c(NCCCNCc4ccc5c(c4)OCO5)ccnc3c2)c1 | 2200 nM | 4.2 µM (≈ 2.07 µg/mL) | 39 nM | 56.1 | 9.47 | 1310 nM | 33.5 | 23 ×10⁻⁶ cm/s | 1.7 |
| COc1ccc(F)cc1CNCCCNc1ccnc2cc(CC3CCCCC3)ccc12 | 1830 nM | 4.2 µM (≈ 1.83 µg/mL) | 138 nM | 13.3 | 9.47 | 687 nM | 5 | 23 ×10⁻⁶ cm/s | 2.7 |
| COc1ccc(-c2ccc3c(NCCCNCc4ccc5c(c4)OCO5)ccnc3c2)cc1 | 5630 nM | 32 µM (≈ 14.1 µg/mL) | 29 nM | 192.9 | 9.47 | 26 nM | 0.9 | 237 ×10⁻⁶ cm/s | 218.3 |

— ChEMBL document CHEMBL1833887, “Synthesis and evaluation of 7-substituted 4-aminoquinoline analogues for antimalarial activity” (J Med Chem, 2011)
